Key:
Mus musculus [1] = species on record: Mus musculus; test: Minimum effective peroral dose (MED) in mouse forced-swim test; assay type: functional; conditions: po, read-out: MED
How it was run: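 Mice dosed orally, with compound in vehicle at 1 mL/100 g. One hour later they were placed in water at 25 °C. After 2 min habituation, immobility was rated ten times at 30-s intervals and expressed as percent of control. At least four half-log-spaced doses were given, with nine mice per dose. MED was the lowest dose giving a statistically significant decrease in immobility.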

Phosphodiesterase 4 [2] = target: T1, Phosphodiesterase 4 (Rattus norvegicus, UniProt P14270+P14646+P14644+P54748); test: Inhibition of [3H]- rolipram binding to rat cerebral cortex membranes; assay type: cell membranes, Membrane
How it was run: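 Cerebral cortex membranes homogenized in ice-cold 50 mM Tris-HCl pH 8.0 with 1.2 mM MgCl2, spun at 30000g for 20 min at 4 °C, washed once and resuspended at 0.5 mg protein/mL. (±)-[3H]rolipram at 2 nM final, 30 min at 25 °C, triplicates per concentration. Nonspecific binding defined with Ro 20-1724 (10 μM). Filtration, then scintillation counting. IC50 taken from semilog plots over several log concentrations.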

Phosphodiesterase 4 [3] = target: T1, Phosphodiesterase 4; test: Inhibition of calcium-independent Phosphodiesterase 4; assay type: protein assay
How it was run: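 Enzyme taken from the 105000g supernatant of female Sprague-Dawley rat cerebral cortex and separated from the calcium-dependent form on Sephadex G-200. Substrate was 1.0 μM [3H]cAMP in Tris-HCl pH 7.5/MgCl2, run in triplicate for 8 min at 37 °C and stopped by heat. [3H]5'-AMP was separated on boronate affinity gel and counted. IC50 came from semilog plots over three log concentrations in triplicate.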

Mus musculus [4] = test: Reversal of reserpine-induced hypothermia in mice by intraperitoneal dose; assay type: functional; conditions: ip, read-out: MED
How it was run: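 Individually housed mice at 20 °C received reserpine 2 mg/kg sc 18 h before test. Rectal temperature was measured before and 1 h after dosing with test drug in 5% DMSO/5% Emulphor 620/90% saline. At least four half-log-spaced doses were given, with nine mice per dose. MED was the dose giving a statistically significant temperature increase.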

SMILES	minimal effective dose (Mus musculus [1]) [mg/kg]	IC50 (Phosphodiesterase 4 [2]) [nM]	IC50 (Phosphodiesterase 4 [3]) [nM]	minimal effective dose (Mus musculus [4]) [µg/kg]
COc1ccc(C2CNC(=O)N2C)cc1OC1CC2C3CCC(C3)C12 (stereo not given)	> 32	100	3100	–
COc1ccc(C2CNC(=O)N2C)cc1OC1CC2CCC1CC2 (stereo not given)	–	81	2500	> 3200
COc1ccc(C2CNC(=O)N2C)cc1OC1CC2C3CCC(C3)C2C1 (stereo not given)	> 32	> 100	1400	3200
COc1ccc(C2CNC(=O)N2C)cc1OC1CC2CCC(C2)C1 (stereo not given)	> 32	> 100	2400	> 3200
COc1ccc(C2CNC(=O)N2C)cc1O[C@H]1CC2CC1C1CCCC21 (stereo not given in full)	32	–	–	320
COc1ccc(C2CNC(=O)N2C)cc1O[C@H]1CC2CCC1C2 (stereo not given in full)	> 32	–	–	1000
COc1ccc(C2CNC(=O)N2C)cc1O[C@@H]1CC2CCC1C2 (stereo not given in full)	1	2.6	220	0.03
COc1ccc(C2CNC(=O)N2C)cc1O[C@@H]1CC2CC1C1CCCC21 (stereo not given in full)	10	10	490	320
COc1ccc(C2CNC(=O)N2C)cc1O[C@@H]1CC2CC1c1ccccc12 (stereo not given in full)	> 32	21	290	1000
COc1ccc(C2CNC(=O)N2C)cc1OC1C2CC3CC(C2)CC1C3 (stereo not given)	> 32	> 100	11000	3200
COc1ccc(C2CNC(=O)N2C)cc1OC1CC2C=CC1C2 (stereo not given)	0.1	3.1	130	100
COc1ccc(C2CNC(=O)C2)cc1OC1CCCC1 (stereo not given) [ROLIPRAM]	1.8	–	–	0.1
